Published values pooled from the literature.
Protocols differ between the studies behind these lines.
PTGS2: Prostaglandin G/H synthase 2 (PTGS2, Homo sapiens, UniProt P35354)
ADRA1D: Alpha-1D adrenergic receptor (ADRA1D, Homo sapiens, UniProt P25100)
CASP7: Caspase-7 (CASP7, Homo sapiens, UniProt P55210)
Dipeptidyl peptidase 2: Dipeptidyl peptidase 2 (Homo sapiens, UniProt Q9UHL4)

Oc1ccc(-c2ncccc2-c2nc3ccccc3s2)cc1  inhibition (PTGS2; enzyme activity, inhibitor, absorbance; 10 µM): 8%
Cn1cc(-c2cc(F)cc(N3CCn4c(cc5c4CCCC5)C3=O)c2CO)cc(Nc2ccc(N3CCN(C4COC4)CC3)cn2)c1=O  inhibition (Protein kinase C zeta type (PRKCZ, Homo sapiens, UniProt Q05513); enzyme activity, inhibitor; 0.1 µM): -2%
CN(C)Cc1ccc(-c2nc3ccccc3s2)c(-c2cccc(O)c2)c1  inhibition (PTGS2; enzyme activity, inhibitor, absorbance; 10 µM): 1%
CCN(CC)CCCC[C@H](NC(=O)[C@H](CC(C)C)NC(=O)[C@H](C)NC(=O)[C@H](Cc1ccccc1)NC(=O)c1ccc(C(C)(C)C)cc1)C(=O)N[C@@H](CO)C(=O)OC  inhibition (Neuropeptide Y receptor type 2 (NPY2R, Homo sapiens, UniProt P49146); ligand displacement, radioligand; 10 µM): 10%
O=C(Nc1cccnn1)N1CCN([C@@H]2CCOc3cc(C(F)(F)F)ccc32)CC1  inhibition (Glucagon receptor (GCGR, Homo sapiens, UniProt P47871); cell-free assay; 20 µM): -1%
CC(C)Cn1cnc2c(N)nc3ccccc3c21  inhibition (ADRA1D; ligand displacement, radioligand; 10 µM): 76%
CC(C)N1CCC[C@H]1CNC(=O)c1cn(C2CCCC2)c(=O)c2c1c1ccccc1n2C  inhibition (ADRA1D; ligand displacement, radioligand; 10 µM): 9%
CCOC(=O)c1ccc(OC(=O)CCCCCNC(=N)N)cc1  inhibition (CASP7; enzyme activity, inhibitor; 10 µM): 1%
C#Cc1n[nH]c2c(-c3cn(C(C)c4ccccn4)c(=O)[nH]c3=O)cc(F)cc12 (stereo not drawn)  inhibition (Platelet-derived growth factor receptor beta (PDGFRB, Homo sapiens, UniProt P09619); enzyme activity, inhibitor; 1 µM): 6.6%
CC(=O)N[C@@H](CC(=O)O)C(=O)N[C@@H](CC(N)=O)C(=O)N[C@@H](CC(C)C)C(=O)N[C@H](C=O)CC(=O)O  inhibition (CASP7; enzyme activity, inhibitor; 5 nM): 8%
CC(C)C[C@H](NC(=O)[C@H](Cc1ccccc1)NC(=O)c1cnccn1)B(O)O  inhibition (Serine protease HTRA2, mitochondrial (HTRA2, Homo sapiens, UniProt O43464); enzyme activity, inhibitor; 33 µM): < 5%
N=C(N)c1ccc2cc(OC(=O)c3ccc(N=C(N)N)cc3)ccc2c1  inhibition (CASP7; enzyme activity, inhibitor; 10 µM): 1%
CN(C)Cc1ccc(-c2nc3ccccc3s2)c(-c2ccc(O)cc2)c1  inhibition (PTGS2; enzyme activity, inhibitor, absorbance; 10 µM): 0%
N#Cc1ccc(NCCNCC(=O)N2N=CCC2C#N)nc1 (stereo not drawn)  inhibition (Dipeptidyl peptidase 2; enzyme activity, inhibitor; 1 µM): 8%
Cc1ccc(-c2nc3ccccc3s2)c(-c2ccc(S(N)(=O)=O)cc2)c1  inhibition (PTGS2; enzyme activity, inhibitor, absorbance; 10 µM): 87.3%
C1=Cc2ccccc2Nc2ccccc21  inhibition (Dihydrofolate reductase (folA, Escherichia coli, UniProt P0ABQ4); enzyme activity, inhibitor; 1 mM): ~87%
Cn1cc(-c2cccc(N3CCc4c(sc5c4CC(C)(C)C5)C3=O)c2CO)cc(Nc2ccncn2)c1=O  inhibition (Dual specificity tyrosine-phosphorylation-regulated kinase 3 (DYRK3, Homo sapiens, UniProt O43781); enzyme activity, inhibitor; 1 µM): 6%
Cc1ccc(-c2nc3ccccc3s2)c(-c2ccc(O)cc2)c1  inhibition (PTGS2; enzyme activity, inhibitor, absorbance; 10 µM): 35.4%
CN(C)C(=O)COC(=O)Cc1ccc(OC(=O)c2ccc(NC(=N)N)cc2)cc1  inhibition (Dipeptidyl peptidase 2; enzyme activity, inhibitor; 10 µM): 20%
CS(=O)(=O)c1ccc(-c2ncc(Cl)cc2-c2nc3ccccc3s2)cc1  inhibition (PTGS2; enzyme activity, inhibitor, absorbance; 10 µM): 98%
COc1cc(Nc2ncc(F)c(Nc3ccc4c(n3)NC(=O)C(C)(C)O4)n2)cc(OC)c1OC  inhibition (Serine/threonine-protein kinase pim-3 (PIM3, Homo sapiens, UniProt Q86V86); binding, competition with immobilised ligand; 10 µM): 38%
